ChEMBL document CHEMBL1806376, “Synthesis and biological properties of macrolactam analogs of the natural product macrolide (-)-A26771B” (2011)
≈ marks a conversion by molar mass, not a printed value.

How the values were obtained:
Assay type in all cases: functional
Staphylococcus aureus [1] = test: Antibacterial activity against methicillin-resistant Staphylococcus aureus Sa2 by broth microdilution method; conditions: Staphylococcus aureus, Sa2; read-out: MIC
Summary of the method: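 Broth microdilution run according to the CLSI method.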

Haemophilus influenzae [2] = test: Antibacterial activity against Haemophilus influenzae ATCC 31517 by broth microdilution method; conditions: Haemophilus influenzae, ATCC 31517; read-out: MIC
Summary of the method: (§1)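 MIC values determined by broth microdilution following the CLSI method.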

Streptococcus pneumoniae [3] = test: Antibacterial activity against Streptococcus pneumoniae Pen9 IV381-221 by broth microdilution method; conditions: Streptococcus pneumoniae, Pen9 IV381-221; read-out: MIC; summary of the method: as §1
Enterococcus faecalis = test: Antibacterial activity against Enterococcus faecalis ATCC 29212 by broth microdilution method; conditions: Enterococcus faecalis, ATCC 29212; read-out: MIC; summary of the method: as §1
Enterococcus faecium = test: Antibacterial activity against Enterococcus faecium 1 by broth microdilution method; conditions: Enterococcus faecium, 1; read-out: MIC; summary of the method: as §1
Staphylococcus aureus [4] = test: Antibacterial activity against Staphylococcus aureus oxford by broth microdilution method; conditions: Staphylococcus aureus, oxford; read-out: MIC; summary of the method: as §1
Staphylococcus aureus [5] = test: Antibacterial activity against Staphylococcus aureus ATCC 25923 by broth microdilution method; conditions: Staphylococcus aureus, ATCC 25923; read-out: MIC; summary of the method: as §1
Pseudomonas aeruginosa = test: Antibacterial activity against Pseudomonas aeruginosa ATCC 27853 by broth dilution method; summary of the method: as §1
Haemophilus influenzae [6] = test: Antibacterial activity against efflux knock-out Haemophilus influenzae LS2 by broth microdilution method; conditions: Haemophilus influenzae, LS2; read-out: MIC; summary of the method: as §1
Streptococcus pneumoniae [7] = test: Antibacterial activity against Streptococcus pneumoniae ATCC 49619 by broth microdilution method; conditions: Streptococcus pneumoniae, ATCC 49619; read-out: MIC; summary of the method: as §1
Staphylococcus aureus [8] = test: Antibacterial activity against Staphylococcus aureus ATCC 25923 by broth microdilution method in presence of 10% human serum; conditions: Staphylococcus aureus, ATCC 25923; read-out: MIC
Summary of the method: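 MIC determined by broth microdilution per the CLSI method, with 10% human serum added to the medium.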

Escherichia coli = test: Antibacterial activity against Escherichia coli ATCC 25922 by broth microdilution method; summary of the method: as §1
Staphylococcus aureus [9] = test: Antibacterial activity against Staphylococcus aureus ATCC 13709 by broth microdilution method; conditions: Staphylococcus aureus, ATCC 13709; read-out: MIC; summary of the method: as §1

| SMILES | MIC (Staphylococcus aureus [1]) [µg/mL] | MIC (Haemophilus influenzae [2]) [µg/mL] | MIC (Streptococcus pneumoniae [3]) [µg/mL] | MIC (Enterococcus faecalis) [µg/mL] | MIC (Enterococcus faecium) [µg/mL] | MIC (Staphylococcus aureus [4]) [µg/mL] | MIC (Staphylococcus aureus [5]) [µg/mL] | MIC (Pseudomonas aeruginosa) [µg/mL] | MIC (Haemophilus influenzae [6]) [µg/mL] | MIC (Streptococcus pneumoniae [7]) [µg/mL] | MIC (Staphylococcus aureus [8]) [µg/mL] | MIC (Escherichia coli) [µg/mL] | MIC (Staphylococcus aureus [9]) [µg/mL] |
| --- | --- | --- | --- | --- | --- | --- | --- | --- | --- | --- | --- | --- | --- |
| C[C@@H]1CCCCCCCCC[C@H](OC(=O)CCC(=O)O)C(=O)/C=C/C(=O)O1 | 2 (≈ 5.23 µM) | > 32 | 8 (≈ 20.9 µM) | 16 (≈ 41.8 µM) | 4 (≈ 10.5 µM) | 2 (≈ 5.23 µM) | 4 (≈ 10.5 µM) | > 32 | 16 (≈ 41.8 µM) | 16 (≈ 41.8 µM) | > 32 | > 32 | 2 (≈ 5.23 µM) |
| C[C@@H]1CCCCCCCCC[C@H](OC(=O)CCC(=O)OC(C)(C)C)C(=O)/C=C/C(=O)O1 | 0.5 (≈ 1.14 µM) | > 32 | 1 (≈ 2.28 µM) | 2 (≈ 4.56 µM) |  | 2 (≈ 4.56 µM) | 8 (≈ 18.2 µM) | > 32 | 8 (≈ 18.2 µM) | 2 (≈ 4.56 µM) | > 32 | > 32 | 2 (≈ 4.56 µM) |
| C[C@@H]1CCCCCCCCC[C@H](OC(=O)CCC(=O)OC(C)(C)C)C(=O)CC(N2CCN(C)CC2)C(=O)O1 (stereo not given in full) | 2 (≈ 3.71 µM) | > 32 | 2 (≈ 3.71 µM) | 4 (≈ 7.42 µM) | 4 (≈ 7.42 µM) | 2 (≈ 3.71 µM) | 4 (≈ 7.42 µM) | > 32 |  | 4 (≈ 7.42 µM) | > 32 | > 32 | 2 (≈ 3.71 µM) |
| CC(=O)N(CCOc1ccccc1)C1CC(=O)[C@@H](OC(=O)CCC(=O)OC(C)(C)C)CCCCCCCCC[C@@H](C)OC1=O (stereo not given in full) | > 32 | > 32 | > 32 | > 32 | > 32 | > 32 | > 32 | > 32 | > 32 | > 32 | > 32 | > 32 | > 32 |
| C[C@@H]1CCCCCCCCC[C@H](OC(=O)CCC(=O)OC(C)(C)C)C(=O)c2[nH]ncc2C(=O)O1 | > 64 | > 64 | 32 (≈ 66.9 µM) | > 64 | > 64 | > 64 | > 64 | > 64 | 8 (≈ 16.7 µM) | > 64 | > 64 | > 64 | > 64 |
| C[C@@H]1CCCCCCCCC[C@H](O)C(=O)/C=C/C(=O)O1 | 2 (≈ 7.08 µM) | 16 (≈ 56.7 µM) | 2 (≈ 7.08 µM) | 2 (≈ 7.08 µM) | 8 (≈ 28.3 µM) | 1 (≈ 3.54 µM) | 2 (≈ 7.08 µM) | > 32 | 1 (≈ 3.54 µM) | 2 (≈ 7.08 µM) | 32 | > 32 | 1 (≈ 3.54 µM) |
| CO[C@H]1CCCCCCCCC[C@@H](C)OC(=O)/C=C/C1=O | 0.5 (≈ 1.69 µM) | 32 (≈ 108 µM) | 2 (≈ 6.75 µM) | 2 (≈ 6.75 µM) | 2 (≈ 6.75 µM) | 1 (≈ 3.37 µM) | 1 (≈ 3.37 µM) | > 64 | 4 (≈ 13.5 µM) | 2 (≈ 6.75 µM) | 16 | > 64 | 1 (≈ 3.37 µM) |
| CC(=O)O[C@H]1CCCCCCCCC[C@@H](C)OC(=O)/C=C/C1=O | 0.5 (≈ 1.54 µM) | 32 (≈ 98.6 µM) | 4 (≈ 12.3 µM) | 4 (≈ 12.3 µM) | 2 (≈ 6.16 µM) | 1 (≈ 3.08 µM) | 1 (≈ 3.08 µM) | > 64 | 4 (≈ 12.3 µM) | 2 (≈ 6.16 µM) | 16 | > 64 | 0.5 (≈ 1.54 µM) |
| Cc1nc2c([nH]1)CCCCCCCCC[C@@H](C)OC(=O)/C=C/2 | 32 (≈ 105 µM) | > 64 | 8 (≈ 26.3 µM) | 32 (≈ 105 µM) | 16 (≈ 52.6 µM) | 32 (≈ 105 µM) | 32 (≈ 105 µM) | > 64 | 16 (≈ 52.6 µM) | 16 (≈ 52.6 µM) | > 64 | > 64 | 32 (≈ 105 µM) |
